DENV2 CPE = protects cells from dengue virus 2 cytopathic effect | CPE inhibition, % at 9.99 µM | AID 651640 | 1.7% of 350,000 active | DENV2-infected cells, cytopathic effect rescue, plate reader; in the data active means CPE inhibition above about 20%, passing the limit was not always enough; inconclusive means no clear call, values can overlap the other calls; tested in BHK-21 cells;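 further: 0% = median of neutral control wells and 100% = median of positive control wells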
ARNT-TACC3 inh = ARNT/TACC3 interaction disruption; Q9Y6A5; AlphaScreen His-ARNT PAS-B/GST-TACC3 binding, luminescence; TACC3 fragment carries E629A point mutation; inhibition, % at 9.99 µM; 0.66% of 390,000 active; AID 623870;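 active means mean inhibition of replicates at least 50% and at least half of replicates each reaching 50%; inconclusive means half or more replicates reach 50% but mean below 50%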;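 further: 0% = complete ARNT plus TACC3 wells and 100% = ARNT alone without TACC3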
FGF22 binding = binders of recombinant human FGF22 by thermal shift; activity (Tm shift, normalised), % at 9.99 µM; SYPRO orange fluorescence; percent of sucrose octasulfate shift, DMSO zero; AID 651658; 1.5% of 340,000 active;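 active means mean Tm shift, scaled 0 neutral to 100 positive control, at about 1.3% or above, every replicate too, limit read from the data; inconclusive means no clear call, values can overlap the other calls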
Target sequence (Q9HCT0 whole entry, looked up): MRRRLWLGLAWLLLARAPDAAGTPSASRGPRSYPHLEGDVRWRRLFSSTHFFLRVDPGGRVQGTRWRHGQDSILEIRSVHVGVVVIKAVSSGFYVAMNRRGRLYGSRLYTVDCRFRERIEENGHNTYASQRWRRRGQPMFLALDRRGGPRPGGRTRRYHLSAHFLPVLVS
XiGFP reactiv = activators of X-chromosome reactivation in mouse fibroblasts | 0.055% of 360,000 active | XiGFP mouse fibroblasts, % GFP-positive cells imaging, 3 d; cells co-treated with 5-aza-dC sensitizer; scaled so ellipticine positive control = 100% | activation, % at 7.58 µM | AID 743238;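 active means mean normalized replicate activation at least 10% and every replicate at or above 10%; inconclusive means only one of the two criteria met; inactive means mean below 10% and not all replicates reach 10%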;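 further: 0% = median of on-plate neutral control wells and 100% = ellipticine 6 µM median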
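Material: XiGFP fibroblasts, SV40-immortalized; Buffer or medium: DMEM containing 5-aza-dC; Compound dosing: single point; Times: 3 days compound exposure.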
SIRT5 inh = sirtuin-5 (human) deacylase inhibition; 1.1% of 330,000 active; Q9NXA8; AID 652115; inhibition, % at 15 µM; Purified SirT5, succinyl-peptide AMC, trypsin-coupled fluorescence; in the data active means inhibition above about 15%; inconclusive means no clear call, values can overlap the other calls
Target sequence (Q9NXA8 whole entry, looked up): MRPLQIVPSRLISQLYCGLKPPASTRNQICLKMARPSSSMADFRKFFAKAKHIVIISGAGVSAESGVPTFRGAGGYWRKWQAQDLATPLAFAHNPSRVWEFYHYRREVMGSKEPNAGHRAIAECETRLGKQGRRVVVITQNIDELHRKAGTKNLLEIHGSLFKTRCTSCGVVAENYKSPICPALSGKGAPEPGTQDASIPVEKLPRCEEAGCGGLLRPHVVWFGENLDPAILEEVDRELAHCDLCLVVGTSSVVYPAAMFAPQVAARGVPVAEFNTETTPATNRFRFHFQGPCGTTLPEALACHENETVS
FN deposition inh = fibronectin deposition inhibition | AH1F fibroblasts, Alexa488-fibronectin deposition fluorescence, overnight | 0.086% of 350,000 active | inhibition, % at 12.6 µM;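 active means mean inhibition across replicates of 30% or more, regardless of how many single replicates reach that level; inconclusive means mean under 30% yet at least half of replicates reach 30%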;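 further: positive control wells lacked labelled fibronectin entirely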
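test system = AH1F fibroblasts assembling fluorescent fibronectin matrix | quantity = 10000 AH1F cells per well | buffer or medium = DMEM plus 2% serum, read in PBS | doses = single dose, pinned | incubation = 1 h cell attachment, overnight exposure to compound and label | detection = fluorescence at 485 nm excitation, 525 nm emission | read-out basis = inhibition from reduced deposited-fibronectin fluorescence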
* = called active by the depositor; u = inconclusive; x = not tested or not shown; + = active, no number. Compounds with a hit are over-represented: about 3.8% of the library has one in this group of screens.

SMILES	DENV2 CPE	ARNT-TACC3 inh	FGF22 binding	XiGFP reactiv	SIRT5 inh	FN deposition inh
Cc1cc(OCc2nc(N)nc(N)c2-c2ccc(Cl)c(Cl)c2)ccc1[N+](=O)[O-]	-6	x	1	2	-5	34*
COc1ccc2c3c([nH]c2c1)[C@@H](CO)N(C(C)=O)CC31CN(S(=O)(=O)c2ccccc2)C1	3	x	0	0	x	x
C[C@@H]1CN([C@@H](C)CO)C(=O)c2cccc(NS(=O)(=O)c3cn(C)cn3)c2O[C@H]1CN(C)Cc1ccc(C(F)(F)F)cc1	-1	-6	0	0	21*	x
Nc1nnc(CC(=O)N/N=C/c2ccc(-c3ccc(F)cc3)o2)s1	-4	x	0	0	1	-3
CCc1nc2ccccc2c(C(=O)OCC(=O)NCCCN2CCCC2=O)c1C	x	x	x	x	19*	18
O=C1NN(c2ccccc2)C(=O)/C1=C/c1ccc(-c2ccc(C(=O)O)cc2)o1	1	0	0	0	24*	1
C[C@@H]1CN([C@@H](C)CO)S(=O)(=O)c2ccc(C3=CCCC3)cc2O[C@@H]1CN(C)Cc1cccc(C(=O)O)c1	-8	0	0	0	5	x
O=C(Nc1ccncc1)Nc1ccc(Cl)cc1Cl	71*	-2	0	0	0	x
COc1ccc(-c2oc3ccc(-c4cc(OC)c(OC)c(OC)c4)cc3c2-c2ccc(OC)nc2)cc1	80*	-2	0	0	x	-4
CC(C)NC(=O)Nc1cccc2c1O[C@H](CN(C)Cc1ccncc1)[C@H](C)CN([C@H](C)CO)C2=O	u	-4	0	0	0	x
Cc1noc(C)c1S(=O)(=O)N(C)C[C@@H]1OCCCC[C@@H](C)Oc2ccc(NS(=O)(=O)c3ccc(Cl)cc3)cc2C(=O)N([C@H](C)CO)C[C@H]1C	31*	-7	0	-1	-2	x
C[C@@H]1CCCCO[C@H](CN(C)S(=O)(=O)c2cn(C)cn2)[C@H](C)CN([C@@H](C)CO)C(=O)c2cc(NC(=O)CCCCCC(=O)Nc3ccccc3N)ccc2O1	18	8	-1	-1	-1	x
COc1ccc(NC(=O)N(C)C[C@H]2Oc3cc(C#CCC(C)C)ccc3S(=O)(=O)N([C@@H](C)CO)C[C@H]2C)cc1	2	8	1	x	26*	x
C[C@@H]1CN([C@@H](C)CO)C(=O)c2ccccc2-c2ccccc2CO[C@@H]1CN(C)C(=O)c1ccc(F)cc1	8	-6	0	1	0	4
C[C@H](CO)N1C[C@H](C)[C@H](CN(C)Cc2ccc3c(c2)OCO3)Oc2c(NC(=O)Nc3ccc4c(c3)OCO4)cccc2C1=O	-6	5	0	0	5	x
[O-][N+](=C(c1ccccc1)c1ccccc1)c1ccccc1	5	-23	43*	0	x	-5
O=C(COc1ccc(F)cc1Cl)Nc1nc(-c2ccccn2)cs1	-1	48*	0	1	-5	17
C[C@@H]1CN([C@H](C)CO)C(=O)c2cc(NC(=O)Cc3ccccc3)ccc2O[C@@H](C)CCCCO[C@H]1CN(C)C	x	x	x	0	x	x
CCC(=O)N(CC)C[C@@H]1[C@@H](c2ccccc2)[C@H](CO)N1C(C)=O	20*	-8	0	0	1	x
O=C(CCN1C(=O)/C(=C/c2cccs2)SC1=S)Nc1ccc(C(=O)O)c(O)c1	1	25	1	0	16*	-1
Cc1ccc(S(=O)(=O)N[C@H]2C=C[C@@H](CC(=O)NCCc3ccncc3)O[C@H]2CO)cc1	-2	x	0	0	-1	x
COCC(=O)N(C)C[C@H]1Oc2ncc(-c3ccc(C)cc3)cc2C(=O)N([C@@H](C)CO)C[C@H]1C	12	-6	0	0	-2	-1
C[C@@H]1CCCCO[C@H](CN(C)Cc2ccncc2)[C@H](C)CN([C@H](C)CO)C(=O)c2cc(NC(=O)Nc3ccc(C(F)(F)F)cc3)ccc2O1	-2	-3	-2	0	1	x
CC(=O)N1[C@H](CO)[C@H](c2ccc(-c3ccncc3)cc2)[C@@H]1CNC(=O)CC1CC1	-4	x	x	0	22*	-17
C[C@H](CO)N1C[C@H](C)[C@@H](CN(C)S(=O)(=O)Cc2ccccc2)OCc2ccccc2-c2c(n(C)c3ccccc23)C1=O	x	x	x	-1	x	-3
SMILES	DENV2 CPE	ARNT-TACC3 inh	FGF22 binding	XiGFP reactiv	SIRT5 inh	FN deposition inh
Cc1oc(-c2cccc(Cl)c2)nc1CS(=O)(=O)CC(=O)NCc1ccco1	-2	-3	1.5*	0	-3	-7
CC12CCC(=O)N1C(C(=O)Nc1ccc(S(=O)(=O)N3CCCCC3)cc1)CS2 (stereo not given)	32*	-2	0	0	-2	-2
CC(C)CC(=O)Nc1cccc(-c2nc3ncccc3o2)c1	0	12	0	0	-9	5
CCc1nc2ccccc2n1CCc1ccccc1	4	-6	0	0	-5	-6
C[C@@H]1CN([C@@H](C)CO)C(=O)c2cc(NS(=O)(=O)c3ccccc3)ccc2O[C@@H](C)CCCCO[C@@H]1CN(C)S(=O)(=O)c1ccccc1	-5	3	0	0	17*	-4
Cc1cccc(N2CCN(C(=O)c3nn(C)c4c3CS(=O)(=O)c3ccccc3-4)CC2)c1C	36*	-8	0	0	-4	6
CCOc1ccccc1NC(=S)Nc1ccc2cn[nH]c2c1	3	+	0	0	-2	-7
O=C(Nc1ccc(F)cc1)N1C[C@H]2[C@@H](c3ccccc31)[C@@H](CO)N2Cc1ccccc1Cl	30*	0	0	0	1	-8
O=C(N/N=C/c1ccc(N2CCOCC2)cc1)c1ccncc1	72*	-4	x	0	3	12
COc1ccc(-c2ccc([C@@H]3[C@H](C#N)N(C(=O)NC4CCCC4)[C@H]3CO)cc2)cc1	14	3	1	0	x	0
CC1(C)CC(NC(=O)c2sc3cc(Cl)ccc3c2Cl)CC(C)(C)N1	1	-1	43*	0	-2	19
Cc1noc(C)c1S(=O)(=O)N(C)C[C@@H]1Oc2c(NS(=O)(=O)c3cccs3)cccc2C(=O)N([C@H](C)CO)C[C@@H]1C	-10	x	-1	-1	4	-27
COc1ccc(S(=O)(=O)Nc2ccc3c(c2)C(=O)N([C@H](C)CO)C[C@H](C)[C@H](CN(C)C(=O)Nc2c(C)noc2C)OCCCC[C@@H](C)O3)cc1	-5	-3	1	0	0	-6
Cc1noc(C)c1S(=O)(=O)Nc1ccc2c(c1)C(=O)N([C@H](C)CO)C[C@H](C)[C@@H](CN(C)Cc1ccncc1)OCCCC[C@H](C)O2	-3	2	1	0	8	x
CCCCC[C@@H]1C=C(C(=O)O)[C@H](c2ccc3c(c2)OCO3)N1S(=O)(=O)c1ccc(C)cc1	31*	-2	0	0	2	0
Cc1ccc(-c2ccc([C@H]3[C@@H](CO)N4CCCCN(Cc5ccccn5)C[C@H]34)cc2)cc1	-27	12	0	0	-2	x
N=c1c(C(=O)NCC2CCCO2)cc2c(=O)n3ccccc3nc2n1C1CCCC1 (stereo not given)	-2	8	0	0	-135	4
CC(C)NC(=O)Nc1ccc2c(c1)CC(=O)N([C@H](C)CO)C[C@H](C)[C@H](CN(C)S(=O)(=O)c1ccc(F)cc1)O2	0	4	0	0	0	x
COc1ccc(/[N+]([O-])=C/c2ccoc2)cc1	x	8	45*	0	1	15
